Measured values taken from ChEMBL document CHEMBL4152190, “Microwave-assisted one-pot synthesis of new phenanthrene fused-tetrahydrodibenzo-acridinones as potential cytotoxic and apoptosis inducing agents” (Eur J Med Chem, 2018).

Assays:
SK-OV-3 = experiment: Cytotoxicity against human SKOV3 cells after 48 hrs by MTT assay; format: functional, cell-based; conditions: SK-OV-3, 48 h
Method in brief: (§1)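 ATCC lines grown in DMEM or RPMI with 10% FBS and antibiotic-antimycotic, 37 °C, 5% CO2. Seeded at 3×10^4 cells/well, 24 h before dosing with vehicle (DMSO) controls. […] Cisplatin as reference.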

HeLa = experiment: Cytotoxicity against human HeLa cells after 48 hrs by MTT assay; format: functional, cell-based; method in brief: as §1
HT-1080 = experiment: Cytotoxicity against human HT1080 cells after 48 hrs by MTT assay; format: functional, cell-based; conditions: HT-1080, 48 h; method in brief: as §1
PC-3 = experiment: Cytotoxicity against human PC3 cells after 48 hrs by MTT assay; format: functional, cell-based; conditions: PC-3, 48 h; method in brief: as §1
HEK-293T = experiment: Cytotoxicity against human HEK293T cells after 48 hrs by MTT assay; format: cell-based; method in brief: as §1

Q: With COc1cc2c3c(c4cc(OC)c(OC)cc4c2cc1OC)C(c1cc(OC)c(O)c(OC)c1)C1=C(CC(C)(C)CC1=O)N3 (stereo not given) as the compound, how does the IC50 (SK-OV-3) read?
A: Its IC50 is 6.5 µM.

Q: What about the IC50 (HeLa) of the same compound?
A: Its IC50 is 9.42 µM.

Q: And the IC50 (HT-1080)?
A: The IC50 was 7.64 µM.

Q: And the IC50 (PC-3)?
A: Its IC50 is 6.84 µM.

Q: What about the IC50 (HEK-293T) of the same compound?
A: The IC50 was > 50 µM.

Q: How did the IC50 (SK-OV-3) turn out when COc1cc2c3c(c4cc(OC)c(OC)cc4c2cc1OC)C(c1ccc(C(F)(F)F)cc1)C1=C(CC(C)(C)CC1=O)N3 (stereo not given) was run?
A: Its IC50 is 18.6 µM.

Q: And the IC50 (HeLa)?
A: The IC50 was > 50 µM.

Q: And the IC50 (HT-1080)?
A: The IC50 was 15.6 µM.

Q: And the IC50 (PC-3)?
A: Its IC50 is 31.4 µM.

Q: And the IC50 (HEK-293T)?
A: The IC50 was 35.7 µM.

Q: What does the source list for COc1cc2c3c(c4cc(OC)c(OC)cc4c2cc1OC)C(c1ccc(Br)cc1)C1=C(CC(C)(C)CC1=O)N3 (stereo not given)?
A: IC50 (SK-OV-3): 15.5 µM; IC50 (HeLa): 31.6 µM; IC50 (HT-1080): 11.6 µM; IC50 (PC-3): 12.4 µM; IC50 (HEK-293T): 36.3 µM

Q: Which IC50 (SK-OV-3) does the source give for COc1ccc(C2C3=C(CCCC3=O)Nc3c2c2cc(OC)c(OC)cc2c2cc(OC)c(OC)cc32)cc1 (stereo not given) here?
A: The IC50 was 0.61 µM.

Q: And the IC50 (HeLa)?
A: The IC50 was 2.62 µM.

Q: And the IC50 (HT-1080)?
A: The IC50 was 2.62 µM.

Q: What about the IC50 (PC-3) of the same compound?
A: The IC50 was 5.79 µM.

Q: What about the IC50 (HEK-293T) of the same compound?
A: Its IC50 is 28.3 µM.

Q: COc1ccc(C2C3=C(CC(C)(C)CC3=O)Nc3c2c2cc(OC)c(OC)cc2c2cc(OC)c(OC)cc32)cc1OC (stereo not given) was tested. Which IC50 (SK-OV-3) did it give?
A: Its IC50 is 13.7 µM.

Q: And the IC50 (HeLa)?
A: The IC50 was 28.1 µM.

Q: What about the IC50 (HT-1080) of the same compound?
A: The IC50 was 21.3 µM.

Q: And the IC50 (PC-3)?
A: The IC50 was 17.6 µM.

Q: What about the IC50 (HEK-293T) of the same compound?
A: The IC50 was 43.5 µM.

Q: How did the IC50 (SK-OV-3) turn out when COc1cc2c3c(c4cc(OC)c(OC)cc4c2cc1OC)C(c1cccs1)C1=C(CC(C)(C)CC1=O)N3 (stereo not given) was run?
A: The IC50 was 1.6 µM.

Q: And the IC50 (HeLa)?
A: The IC50 was 2.28 µM.

Q: What about the IC50 (HT-1080) of the same compound?
A: Its IC50 is 5.87 µM.

Q: And the IC50 (PC-3)?
A: The IC50 was 7.1 µM.

Q: And the IC50 (HEK-293T)?
A: The IC50 was 18.9 µM.

Q: Which IC50 (SK-OV-3) does the source give for COc1cc2c3c(c4cc(OC)c(OC)cc4c2cc1OC)C(c1ccc(C(C)C)cc1)C1=C(CC(C)(C)CC1=O)N3 (stereo not given) here?
A: The IC50 was 11.5 µM.

Q: What about the IC50 (HeLa) of the same compound?
A: Its IC50 is > 50 µM.

Q: And the IC50 (HT-1080)?
A: Its IC50 is 32.3 µM.

Q: What about the IC50 (PC-3) of the same compound?
A: The IC50 was > 50 µM.

Q: What about the IC50 (HEK-293T) of the same compound?
A: Its IC50 is 25.7 µM.

Q: How did the IC50 (SK-OV-3) turn out when COc1cc2c3c(c4cc(OC)c(OC)cc4c2cc1OC)C(c1ccc(C)cc1)C1=C(CCCC1=O)N3 (stereo not given) was run?
A: Its IC50 is 1.62 µM.

Q: What about the IC50 (HeLa) of the same compound?
A: Its IC50 is 4.79 µM.

Q: And the IC50 (HT-1080)?
A: The IC50 was 5.63 µM.

Q: What about the IC50 (PC-3) of the same compound?
A: The IC50 was 7.17 µM.

Q: What about the IC50 (HEK-293T) of the same compound?
A: The IC50 was 38.9 µM.

Q: For COc1cc2c3c(c4cc(OC)c(OC)cc4c2cc1OC)C(c1sccc1C)C1=C(CC(C)(C)CC1=O)N3 (stereo not given), which IC50 (SK-OV-3) is on record?
A: Its IC50 is 2.89 µM.

Q: What about the IC50 (HeLa) of the same compound?
A: Its IC50 is 3.7 µM.

Q: What about the IC50 (HT-1080) of the same compound?
A: The IC50 was 8.85 µM.

Q: And the IC50 (PC-3)?
A: The IC50 was 21.6 µM.

Q: What about the IC50 (HEK-293T) of the same compound?
A: The IC50 was 33.5 µM.
